Data taken from ChEMBL document CHEMBL1157991, “Novel anti-HIV lancilactone C and related triterpenes from Kadsura lancilimba” (J Nat Prod, 1999).
≈ marks a conversion by molar mass, not a printed value. Calls of active or inactive are those of the source.

Key:
[1] = test system: Human immunodeficiency virus 1; assay: Antiviral activity against HIV1 3B infected in human H9 T cells after 4 days by ELISA; type: functional, organism-based; conditions: for EC50: Human immunodeficiency virus 1, 3B, H9, 96 h
In short: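 H9 T cells kept in RPMI 1640 with 10% fetal calf serum at 37 °C, 5% CO2, used in log phase. Infected with HIV-1 IIIB (MOI 0.1-0.01 IU/cell) for 1 h, washed, and seeded at 4 × 10^5 cells/mL with compound diluted in medium. After 4 days at 37 °C, p24 in medium was read by sandwich ELISA (cutoff 12.5 pg/mL) against a p24 standard curve. EC50 was derived.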

H9 = assay: Cytotoxicity against human H9 cells; type: cell-based
In short: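 Uninfected H9 T cells (log phase, RPMI 1640 + 10% FCS) were seeded at 4 × 10^5 cells/mL with compound diluted in medium and kept 4 days at 37 °C, 5% CO2. Cell density was counted by Coulter counter and IC50 was derived.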

[2] = Therapeutic index, ratio of IC50 for human H9 cells to EC50 for HIV1 3B; type: cell-based; conditions: H9 cells infected with HIV-1 3B, read-out: TI

EC50 [1] | Compound | Activity [1] | IC50 (H9) | selectivity ratio [2]
– | CC1=CC[C@@H]([C@@H](C)[C@H]2CC[C@@]3(C)[C@@H]4C[C@@H](O)[C@H]5C(C)(C)OC(=O)C=C[C@@]56C[C@@]46CC[C@]23C)OC1=O [KADSULACTONE A] | inactive | 8.6 µg/mL (≈ 17.8 µM) | –
– | CC1=CC[C@@H]([C@@H](C)[C@H]2CC[C@@]3(C)C4=C(C=C5C=CC(=O)OC(C)(C)[C@@H]5[C@H](O)C4)CC[C@]23C)OC1=O [LANCILACTONE A] | inactive | 14.3 µg/mL (≈ 29.8 µM) | –
– | CC1=CC[C@@H]([C@@H](C)[C@H]2CC[C@@]3(C)C4=C(C=C5C=CC(=O)OC(C)(C)[C@@H]5C=C4)CC[C@]23C)OC1=O [LANCILACTONE B] | inactive | 7.1 µg/mL (≈ 15.3 µM) | –
1.4 µg/mL (≈ 3.01 µM) | CC1=CC[C@@H]([C@@H](C)[C@H]2CC[C@@]3(C)C4=C(C=C(CCC(=O)O)C(=C(C)C)C=C4)CC[C@]23C)OC1=O [LANCILACTONE C] | – | > 100 µg/mL | > 71.4
0.045 µg/mL (≈ 0.168 µM) | Cc1cn([C@H]2C[C@H](N=[N+]=[N-])[C@@H](CO)O2)c(=O)[nH]c1=O [ZIDOVUDINE] | – | – | –
